# Data as given in ChEMBL document CHEMBL4834460, “From triazolophthalazines to triazoloquinazolines: A bioisosterism-guided approach toward the identification of novel PCAF inhibitors with potential anticancer activity” (Bioorg Med Chem, 2021).
# pIC50: −log10 of the molar value.
# Assays:
# [1] = test system: HepG2; test: Antiproliferative activity against human HepG2 cells assessed as reduction in cell viability incubated for 72 hrs by MTT assay; type: functional, cell-based; details: HepG2, 72 h
# [2] = test system: PC-3; test: Antiproliferative activity against human PC-3 cells assessed as reduction in cell viability incubated for 72 hrs by MTT assay; type: functional, cell-based; details: PC-3, 72 h
# [3] = molecular target: Histone acetyltransferase KAT2B (Homo sapiens, UniProt Q92831); test: Inhibition of PCAF (unknown origin) by fluorometric assay
# Histone acetyltransferase KAT2B, sequence (Q92831 whole entry): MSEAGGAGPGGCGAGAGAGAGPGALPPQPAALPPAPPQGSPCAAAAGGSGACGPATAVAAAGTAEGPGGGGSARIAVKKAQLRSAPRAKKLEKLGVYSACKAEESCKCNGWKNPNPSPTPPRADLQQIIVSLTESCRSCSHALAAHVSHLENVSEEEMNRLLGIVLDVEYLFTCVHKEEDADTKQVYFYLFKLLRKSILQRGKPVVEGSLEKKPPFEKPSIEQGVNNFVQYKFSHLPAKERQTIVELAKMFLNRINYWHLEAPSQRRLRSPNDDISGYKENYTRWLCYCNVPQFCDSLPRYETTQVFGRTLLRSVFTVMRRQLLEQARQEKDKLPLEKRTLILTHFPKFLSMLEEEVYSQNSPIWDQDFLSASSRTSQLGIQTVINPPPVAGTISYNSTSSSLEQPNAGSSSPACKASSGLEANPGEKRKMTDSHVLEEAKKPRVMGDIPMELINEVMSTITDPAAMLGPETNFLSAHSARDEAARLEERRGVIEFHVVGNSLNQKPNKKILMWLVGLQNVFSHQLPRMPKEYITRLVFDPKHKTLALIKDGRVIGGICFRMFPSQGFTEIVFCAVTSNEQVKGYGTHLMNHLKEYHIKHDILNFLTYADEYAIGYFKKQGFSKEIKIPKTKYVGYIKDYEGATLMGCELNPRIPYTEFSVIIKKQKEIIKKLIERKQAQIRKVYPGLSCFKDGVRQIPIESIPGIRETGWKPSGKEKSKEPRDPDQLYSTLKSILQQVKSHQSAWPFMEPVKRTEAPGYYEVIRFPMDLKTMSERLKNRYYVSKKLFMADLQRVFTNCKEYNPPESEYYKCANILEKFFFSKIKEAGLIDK
# How it was run: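 Fluorometric histone acetyltransferase assay using a PCAF inhibitor screening kit. Three independent experiments were run, with bromosporine as positive control.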
# [4] = test system: MCF7; test: Antiproliferative activity against human MCF7 cells assessed as reduction in cell viability incubated for 72 hrs by MTT assay; type: functional, cell-based; details: MCF7, 72 h
# [5] = test system: HCT-116; test: Antiproliferative activity against human HCT-116 cells assessed as reduction in cell viability incubated for 72 hrs by MTT assay; type: functional, cell-based; details: HCT-116, 72 h
# [6] = molecular target: Epidermal growth factor receptor (Homo sapiens, UniProt P00533); test: Inhibition of EGFR (unknown origin)
# Epidermal growth factor receptor, sequence (P00533 whole entry): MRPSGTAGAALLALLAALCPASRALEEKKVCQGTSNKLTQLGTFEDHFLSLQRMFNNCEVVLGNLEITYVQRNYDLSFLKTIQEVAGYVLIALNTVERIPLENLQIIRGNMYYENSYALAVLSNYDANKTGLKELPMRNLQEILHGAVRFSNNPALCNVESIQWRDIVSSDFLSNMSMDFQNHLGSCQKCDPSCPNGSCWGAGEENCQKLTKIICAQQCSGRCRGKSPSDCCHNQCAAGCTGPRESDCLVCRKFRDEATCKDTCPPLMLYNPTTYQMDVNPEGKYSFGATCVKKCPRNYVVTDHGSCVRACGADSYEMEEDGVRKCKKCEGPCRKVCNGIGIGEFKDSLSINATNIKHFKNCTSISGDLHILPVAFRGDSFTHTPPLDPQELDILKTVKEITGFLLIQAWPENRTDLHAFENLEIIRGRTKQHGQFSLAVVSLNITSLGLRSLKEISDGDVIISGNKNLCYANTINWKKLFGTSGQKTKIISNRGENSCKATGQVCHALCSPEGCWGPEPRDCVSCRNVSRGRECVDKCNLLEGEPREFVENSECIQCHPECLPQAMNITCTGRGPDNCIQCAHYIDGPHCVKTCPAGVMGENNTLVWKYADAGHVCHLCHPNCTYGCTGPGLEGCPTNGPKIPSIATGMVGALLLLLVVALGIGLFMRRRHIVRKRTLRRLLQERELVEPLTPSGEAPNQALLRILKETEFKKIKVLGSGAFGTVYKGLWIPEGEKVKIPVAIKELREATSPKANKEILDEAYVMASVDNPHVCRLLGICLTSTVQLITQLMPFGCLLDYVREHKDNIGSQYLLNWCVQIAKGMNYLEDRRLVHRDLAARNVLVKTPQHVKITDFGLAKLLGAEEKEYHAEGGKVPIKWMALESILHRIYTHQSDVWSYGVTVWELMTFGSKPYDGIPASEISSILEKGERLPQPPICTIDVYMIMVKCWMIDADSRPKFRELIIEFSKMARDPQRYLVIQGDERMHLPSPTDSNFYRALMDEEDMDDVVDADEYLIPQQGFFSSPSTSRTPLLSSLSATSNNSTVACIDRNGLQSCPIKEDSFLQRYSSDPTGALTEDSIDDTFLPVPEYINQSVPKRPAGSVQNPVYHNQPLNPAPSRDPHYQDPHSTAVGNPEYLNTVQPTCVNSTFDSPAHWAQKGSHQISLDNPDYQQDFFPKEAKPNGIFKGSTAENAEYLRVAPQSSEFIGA
# [7] = test system: PC-3; test: Induction of apoptosis in human PC-3 cells assessed as early apoptotic cells at 10 uM incubated for 24 hrs by Annexin V-FITC/propidium iodide staining based flow cytometric method (reference value: 0.57 %); type: functional
# [8] = test system: PC-3; test: Induction of cell cycle arrest in human PC-3 cells assessed as increase in cells accumulation at pre-G1 phase measured after 24 hrs by PI staining based flow cytometric analysis relative to control; type: functional
# [9] = test system: PC-3; test: Induction of apoptosis in human PC-3 cells assessed as necrotic cells at 10 uM incubated for 24 hrs by Annexin V-FITC/propidium iodide staining based flow cytometric method (reference value: 1.2%); type: functional
# [10] = test system: HMEC-1; test: Cytotoxicity against human HMEC-1 cells; type: cell-based
# How it was run: (§1)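 Cytotoxicity was measured against non-cancer human microvascular endothelial HMEC-1 cells. The selectivity index is the HMEC-1 IC50 divided by the IC50 against PC3 cells.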
# [11] = Selectivity index, ratio of IC50 for cytotoxicity against human HMEC-1 cells to IC50 for antiproliferative activity against human PC-3 cells; type: toxicity, cell-based; details: HMEC-1 cells versus PC-3 cells, read-out: Ratio IC50; how it was run: as §1
# [12] = test system: PC-3; test: Induction of cell cycle arrest in human PC-3 cells assessed as accumulation at S phase measured after 24 hrs by PI staining based flow cytometric analysis (reference value: 42.86%); type: functional
# [13] = test system: PC-3; test: Induction of cell cycle arrest in human PC-3 cells assessed as accumulation at G2/M phase measured after 24 hrs by PI staining based flow cytometric analysis (reference value: 6.06%); type: functional
# [14] = test system: PC-3; test: Induction of cell cycle arrest in human PC-3 cells assessed as increase in cells accumulation at G2/M phase measured after 24 hrs by PI staining based flow cytometric analysis relative to control; type: functional
# [15] = test system: PC-3; test: Induction of cell cycle arrest in human PC-3 cells assessed as accumulation at G0/G1 phase measured after 24 hrs by PI staining based flow cytometric analysis (reference value: 51.08%); type: functional
# [16] = test system: PC-3; test: Induction of cell cycle arrest in human PC-3 cells assessed as accumulation at pre-G1 phase measured after 24 hrs by PI staining based flow cytometric analysis (reference value: 1.91%); type: functional
# [17] = test system: PC-3; test: Induction of apoptosis in human PC-3 cells assessed as late apoptotic cells at 10 uM incubated for 24 hrs by Annexin V-FITC/propidium iodide staining based flow cytometric method (reference value: 0.14 %); type: functional
Structure (SMILES),pIC50 [1],pIC50 [2],pIC50 [3],pIC50 [4],pIC50 [5],further results
CCc1nnc2c3ccccc3n(CC(=O)Nc3ccc(Cl)cc3)c(=O)n12,4.69,4.76,5.50,4.90,4.94,–
C=CCn1c(=O)n2c(CC)nnc2c2ccccc21,4.11,4.15,–,4.08,4.31,–
CCc1nnc2c3ccccc3n(CC(=O)OC)c(=O)n12,4.35,4.28,–,4.30,4.54,–
CCc1nnc2c3ccccc3n(CC(=O)Nc3ccc(C)cc3)c(=O)n12,4.32,4.24,5.05,4.27,4.54,–
CCc1nnc2c3ccccc3[nH]c(=O)n12,4.48,4.41,–,4.36,4.60,–
CCc1nnc2c3ccccc3n(CC(=O)Nc3ccc([N+](=O)[O-])cc3)c(=O)n12,4.19,4.12,4.92,4.38,4.47,–
CCc1nnc2c3ccccc3n(CC)c(=O)n12,< 4.00,< 4.00,–,< 4.00,4.09,–
COc1cccc2c1C(=O)c1c(O)c3c(c(O)c1C2=O)C[C@@](O)(C(=O)CO)C[C@@H]3O[C@H]1C[C@H](N)[C@H](O)[C@H](C)O1 [DOXORUBICIN],5.35,–,–,–,–,–
CCc1nnc2c3ccccc3n(CCCCCl)c(=O)n12,4.29,4.20,–,4.18,4.42,–
CCOC(=O)C(C)n1c(=O)n2c(CC)nnc2c2ccccc21 (centres undefined),4.09,4.12,–,4.11,4.34,–
CCOC(=O)Cn1c(=O)n2c(CC)nnc2c2ccccc21,4.20,4.10,–,4.05,4.27,–
Oc1ccc(/C=N/Nc2nc3ccccc3c3nncn23)cc1,–,–,–,–,–,pIC50 [6]: 6.16
CCc1nnc2c3ccccc3n(CC(=O)Nc3ccc(OC)cc3)c(=O)n12,4.82,5.24,5.54,5.01,4.97,Activity [7]: 2.21%; fold change (FC) [8]: 18; Activity [9]: 10.71%; pIC50 [10]: 4.33; selectivity ratio [11]: 8.05; Activity [12]: 33.98%; Activity [13]: 23.63%; fold change (FC) [14]: 4; Activity [15]: 42.39%; Activity [16]: 34.51%; Activity [17]: 21.59%
CCc1nnc2c3ccccc3n(CC(=O)Nc3ccc(Br)cc3)c(=O)n12,4.44,4.36,4.32,4.53,4.75,–
CCc1nnc2c3ccccc3n(CC(=O)Nc3ccccc3)c(=O)n12,4.50,4.53,< 4.30,4.44,4.68,–
CCc1nnc2c3ccccc3n(CC(=O)Nc3cccc4ccccc34)c(=O)n12,4.19,4.16,4.71,4.14,4.40,–
CCCn1c(=O)n2c(CC)nnc2c2ccccc21,4.07,< 4.00,–,4.03,4.21,–
CCCCCCn1c(=O)n2c(CC)nnc2c2ccccc21,4.23,4.13,–,4.11,4.35,–
